How the values were obtained:
[1] = cited from earlier work
[2] = Safety and tolerability after a single dose; format: in vivo, human; conditions: 24 subjects
Method in brief: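 Single 0.4 U/kg s.c. thigh dose given at 0800–1000 h. Safety assessed by adverse events (severity and relationship graded by investigator), physical examination, vital signs, ECG, biochemistry, hematology, urinalysis and hypoglycemia. Confirmed hypoglycemia: plasma glucose <3.1 mmol/L or ADA 'severe'. Treatment-emergent: onset from dosing to 7 days post-dose. Blood glucose sampled to 120 h.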

[3] = compared with insulin glargine; cited from earlier work

insulin aspart
Impact of hepatic impairment and renal impairment on pharmacokinetics ([1]; single-dose pharmacokinetic studies): no significant impact

insulin degludec
Adverse events (other than hypoglycemia) or medical events of special interest ([2]; single s.c. dose 0.4 U/kg): No adverse events
Injection-site reactions ([2]; single s.c. dose 0.4 U/kg into the thigh): No injection-site reactions were reported
Severe hypoglycemic episodes ([2]; single s.c. dose 0.4 U/kg, ADA definition of severe): none of these episodes were categorized as severe
Pharmacokinetic properties in subjects with renal impairment ([1]; varying degrees of impaired renal function): pharmacokinetic properties were also preserved in subjects with renal impairment
Variability of glucose-lowering effect [3]: four times less variable glucose-lowering effect

insulin detemir
Pharmacokinetics in subjects with renal or hepatic impairment [1]: no clinically relevant difference in pharmacokinetics

insulin lispro
Effect of hepatic dysfunction on glucodynamic response [1]: did not appear to affect the glucodynamic response

— publication PMC3899454 (Clinical Drug Investigation, 2013)
